The list is not random: actives were taken first. Their share in the collection is about 1.4%.
NR2E3 ag-1: human photoreceptor-specific nuclear receptor agonism. CHO-S Gal4-NCOR/VP16-NR2E3 two-hybrid, luciferase. inhibition of corepressor binding, % at 3.98 µM. actives 0.35% (n = 360,000). AID 602229;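 active = inhibition above the mean of all tested compounds plus 3 SD, cut at about 70% in these data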;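 note: higher means lower luciferase signal from less NR2E3 corepressor binding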
Target sequence (Q9Y5X4 whole entry, looked up, the tested form may be a part): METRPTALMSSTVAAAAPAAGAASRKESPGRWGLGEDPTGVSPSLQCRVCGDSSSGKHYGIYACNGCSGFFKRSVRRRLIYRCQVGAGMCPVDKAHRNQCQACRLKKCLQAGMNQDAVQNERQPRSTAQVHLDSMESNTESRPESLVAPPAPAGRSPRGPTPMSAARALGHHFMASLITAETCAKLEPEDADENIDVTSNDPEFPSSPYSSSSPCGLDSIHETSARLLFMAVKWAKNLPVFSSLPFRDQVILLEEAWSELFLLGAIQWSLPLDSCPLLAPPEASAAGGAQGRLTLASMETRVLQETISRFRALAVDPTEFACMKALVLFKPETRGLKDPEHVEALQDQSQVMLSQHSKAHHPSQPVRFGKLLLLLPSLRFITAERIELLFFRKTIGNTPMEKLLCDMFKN
Rev-erbA mod: modulators of human Rev-erb alpha DNA binding | P20393 | Rev-erbα–FITC-DNA binding, fluorescence polarization, 90 min | activity, % at 10 µM | actives 0.79% (n = 370,000) | AID 1259318;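 active = activity above about 14%, limit read from the data; passing the limit was not always enough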
PG9 binder: small molecules binding HIV-1 gp120 antibody PG9; TR-FRET gp120-PG9 antibody binding; inhibition, % at 6.7 µM; actives 0.43% (n = 360,000); AID 624416; in the data active = inhibition above about 8.5%
NR2E3 ag-2: NR2E3 (human) agonism. actives 0.12% (n = 320,000). AID 2300. inhibition of corepressor binding, % at 4.78 µM. GST-NR2E3/biotin-RetCOR TR-FRET, 1536-well;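 active = percent inhibition above the cutoff of mean plus 3 SD of all tested compounds, set per screening campaign, cut at about 20% in these data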
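Format: 1536-well format; test system: GST-NR2E3 and biotin-RetCOR proteins; read-out basis: percent inhibition of TR-FRET ratio; timing: 5 h incubation at 4 °C; detection: time-resolved FRET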
PG9 binder conf: PG9 antibody binding, confirmed. shares compounds with PG9 binder. inhibition, % at 6.7 µM. TR-FRET PG9 antibody binding, biochemical. AID 651571. actives 90% (n = 1,500); in the data active = inhibition above about 9%
PGV04 Ab binding: binds control antibody PGV04 in PG9 binder counter-screen; shares compounds with PG9 binder; TR-FRET PGV04 antibody-gp120 binding, biochemical; actives 95% (n = 1,500); inhibition, % at 6.7 µM; in the data active = inhibition above about 9.5%
Rev-erbA confirm: Rev-erb alpha (human) modulation, hit confirmation; Rev-erb alpha FITC-DNA binding, fluorescence polarization, 90 min; shares compounds with Rev-erbA mod; actives 61% (n = 3,000); activation, % at 25 µM;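 active = activation at or above a set limit, or at least 3 SD above the negative control mean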
Numbers stand for hits; n = inactive; x = no result shown.

SMILES | NR2E3 ag-1 | Rev-erbA mod | PG9 binder | NR2E3 ag-2 | PG9 binder conf | PGV04 Ab binding | others
Cc1ccc(S(=O)(=O)Nc2nc3ccccc3nc2Nc2cccc(S(=O)(=O)N3CCCC3)c2)cc1 | n | n | 9.8 | n | 12.1 | 13.6
NC(=O)c1c(N)[nH]c(C(=O)c2ccccc2)c1-c1cccc2ccccc12 | x | n | x | x | x | x
CN(C)c1ccc(NC(=O)NC2CCCCN(Cc3cccc(Cl)c3)C2=O)cc1 (stereo unspecified) | x | n | x | x | x | x
Cc1ccc(NC(=O)CCNC(=O)c2ccccc2Cl)cc1S(=O)(=O)N1CCCCCC1 | n | n | n | n | x | x
CCOC(=O)c1c(N)sc(=S)c2c1CCC2 | n | n | 9.5 | n | n | 10
Cc1cc2cc3c(cc2nc1SCC(=O)OC(C)C)OCCO3 | n | n | 17 | n | 23 | 26
O=C(NCCN1Cc2ccccc2C1=O)c1cccs1 | n | n | 50.0 | n | 10.1 | 11.2
CCCCn1c(NC(=O)c2ccco2)c(S(=O)(=O)c2ccc(C)cc2)c2nc3ccccc3nc21 | n | n | 17.5 | x | 21.4 | 24.5
Cc1cccc2cc(COC(=O)COc3ccccc3)c(=O)[nH]c12 | n | 31 | 26 | n | 31 | 41 | Rev-erbA confirm=21
O=C(COC(=O)c1cn(-c2ccccc2)nc1-c1ccccc1)Nc1ncc(Cl)cc1Cl | n | n | 14.7 | n | 21.7 | 32.9
Cc1nc(-c2ccc(OCC(C)C)c(C#N)c2)sc1C(=O)O | x | n | x | x | x | x
FC(F)(F)c1ccccc1Cc1c(C2CCCCC2)nc2ccc(Cl)cn12 | n | n | n | x | x | x
CC1CCCC/C1=N\NC(=S)Nc1ccccc1 (stereo unspecified) | n | n | n | n | x | x
O=C(CSc1nc2nc(-c3cccs3)cc(C(F)(F)F)c2c(=O)[nH]1)Nc1ccc(F)c(F)c1 | n | n | 17 | n | 20 | 28
CCOC(=O)C1=C(C)NC(SCC(N)=O)=C(C#N)C1c1ccccc1 (stereo unspecified) | n | n | 13.8 | n | n | 10.3
N#Cc1cc2c(nc1SCC(=O)O)CCCC2 | n | n | n | n | x | x
Nc1nc(-c2ccc(Cl)cc2)nnc1-c1ccc(Br)cc1 | n | n | 13 | n | 16 | 58
Cc1nc(NC(=O)c2cccc(-c3cc4ccccc4oc3=O)c2)ccc1Br | n | n | n | n | x | x
CCCCCC(=O)N/N=C(\C)c1ccccn1 | n | n | n | n | x | x
O=C(CCN1C(=O)S/C(=C\c2ccc(Cl)cc2)C1=O)Nc1ccc(C(=O)O)cc1 | n | n | n | n | x | x
CCOC(=O)c1c(C)[nH]c(C(=O)COC(=O)COc2ccc(OC)cc2)c1C | n | n | 34.5 | n | 35.2 | 53.2
CCc1cc2cc(C)ccc2nc1SCC(=O)NNC(=O)c1ccco1 | n | n | n | n | x | x
Cc1cccc2cc(COC(=O)c3ccccc3)c(=O)[nH]c12 | n | n | 23 | n | 22 | 38
Nc1[nH]c(C(=O)c2ccccc2)c(-c2cccnc2)c1C(=O)NCCc1c[nH]c2ccccc12 | x | n | x | x | x | x
Cn1c(SCC(=O)Nc2nc3ccccc3s2)nnc1-c1ccccc1 | n | n | n | n | x | x
SMILES | NR2E3 ag-1 | Rev-erbA mod | PG9 binder | NR2E3 ag-2 | PG9 binder conf | PGV04 Ab binding | others
Cc1cccc(NC(=O)CSc2nc(C)c(CC(=O)c3ccc(Br)cc3)c(C)c2C#N)c1C | n | 82 | 9.2 | n | 21 | 30 | Rev-erbA confirm=31
CCSc1nnc(NC(=O)COc2ccc3ccccc3c2)s1 | n | n | 13.8 | n | 19.8 | 35.4
CCn1c(SCC(=O)Nc2ccccc2-c2ccccc2)nnc1-c1ccc(C)cc1 | x | n | x | x | x | x
COC(=O)c1cc(-c2ccc(OC)c(OC)c2)c(=O)n2c1CCC2 | x | n | x | x | x | x
CCCc1cc(=O)n2[nH]c(-c3cccc(Br)c3)cc2n1 | n | n | 16.0 | n | 17.7 | 28.7
Cc1nc(SCC(=O)Nc2ccc(F)cc2)c(C#N)c(C)c1CC(=O)c1ccc(Br)cc1 | n | 70 | 8.7 | n | 26 | 35 | Rev-erbA confirm=n
Cc1[nH]c2ccccc2c1C(=O)CSc1ccccc1 | n | n | n | n | x | x
CCOC(=O)C1=NOC(C(=O)Nc2cc(C)cc(C)c2)(C(=O)C2CC2)C1 (stereo unspecified) | x | n | x | x | x | x
CCOC(=O)CSc1nc2cc3c(cc2cc1CC)OCCO3 | n | n | n | n | x | x
